{
  "source": "ChEMBL document CHEMBL1909581",
  "about": "“Growth inhibition of human lung cancer cells via down-regulation of epidermal growth factor receptor signaling by yuanhuadine, a daphnane diterpene from Daphne genkwa” (J Nat Prod, 2011)",
  "format_in_all_cases": "functional, cell-based",
  "key": {"NCI-H1993": {"tested_on": "NCI-H1993", "assay": "Antiproliferative activity against human NCI-H1993 cells after 3 days by SRB assay", "conditions": "NCI-H1993, 72 h"}, "SK-MES-1": {"tested_on": "SK-MES-1", "assay": "Antiproliferative activity against human SK-MES cells after 3 days by SRB assay", "conditions": "SK-MES-1, 72 h", "outline": "(§1)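 Cells seeded at 5 × 10^4 cells/mL and exposed to a range of concentrations for 3 days. Fixed with 10% TCA, then SRB stain read. Growth expressed as % of solvent-treated control. IC50 obtained by nonlinear regression of percent survival versus concentration.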"}, "A549": {"tested_on": "A549", "assay": "Antiproliferative activity against human A549 cells after 3 days by SRB assay", "conditions": "A549, 72 h", "outline": "as §1"}, "NCI-H358": {"tested_on": "NCI-H358", "assay": "Antiproliferative activity against human NCI-H358 cells after 3 days by SRB assay", "conditions": "NCI-H358, 72 h", "outline": "as §1"}, "[1]": {"assay": "Antiproliferative activity against human H1299 cells after 3 days by SRB assay", "conditions": "NCI-H1299, 72 h", "outline": "as §1"}, "NCI-H292": {"tested_on": "NCI-H292", "assay": "Antiproliferative activity against human NCI-H292 cells after 3 days by SRB assay", "conditions": "NCI-H292, 72 h"}},
  "data": [
    {"smiles": "Cc1c2ccncc2c(C)c2c1[nH]c1ccccc12", "note": "[ELLIPTECINE]", "values": [
      {"measurement": "IC50", "setting": "NCI-H1993", "value": 200, "unit": "nM"},
      {"measurement": "IC50", "setting": "SK-MES-1", "value": 200, "unit": "nM"},
      {"measurement": "IC50", "setting": "A549", "value": 1100, "unit": "nM"},
      {"measurement": "IC50", "setting": "NCI-H358", "value": 800, "unit": "nM"},
      {"measurement": "IC50", "setting": "[1]", "value": 600, "unit": "nM"},
      {"measurement": "IC50", "setting": "NCI-H292", "value": 1000, "unit": "nM"}
    ]}
  ]
}
